In ChEMBL document CHEMBL4689842, “EUbOPEN Chemogenomics Library wave 1” (2021):
Values joined by “and” are separate entries in the source; they are usually repeats but may differ in a detail not shown here. Equal values may be shown once.

Tested on: U2OS
Assay: Multiplex assay against U2OS
Type: toxicity, cell-based
Conditions: human
Summary of the method: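 Four dyes were applied at seeding to live cells: Hoechst33342, BioTracker Green Microtubule Cytoskeleton Dye, MitoTracker Red and Annexin V Alexa Fluor 680. Imaging after compound addition used a CQ1 microscope at 37°C and 5% CO2. CellPathfinder machine-learning gating then sorted cells into Hoechst high-intensity objects or normal cells, normal cells into healthy, pyknosed or fragmented nuclei, and pyknosed cells into mitotic or apoptotic, with tubulin, mitochondrial-mass and membrane-permeability phenotypes given as per cents of healthy-nucleus cells.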

[1] = 12 h, 1 µM, compound concentration 1 uM, replicate 1
[2] = 12 h, 1 µM, compound concentration 1 uM, replicate 2
[3] = 12 h, 10 µM, compound concentration 10 uM, replicate 1
[4] = 12 h, 10 µM, compound concentration 10 uM, replicate 2
[5] = 24 h, 1 µM, compound concentration 1 uM, replicate 1
[6] = 24 h, 1 µM, compound concentration 1 uM, replicate 2
[7] = 24 h, 10 µM, compound concentration 10 uM, replicate 1
[8] = 24 h, 10 µM, compound concentration 10 uM, replicate 2
[9] = 48 h, 1 µM, compound concentration 1 uM, replicate 1
[10] = 48 h, 1 µM, compound concentration 1 uM, replicate 2
[11] = 48 h, 10 µM, compound concentration 10 uM, replicate 1
[12] = 48 h, 10 µM, compound concentration 10 uM, replicate 2

Structure (SMILES): CNC(=O)c1ccc(Nc2ncc(C(F)(F)F)c(NCc3nccnc3N(C)S(C)(=O)=O)n2)cc1 [DEFACTINIB]
- Population Apoptotic (%) [1]: 22% and 66%
- Population Healthy Nuclei (%) [1]: 90% and 65%
- Population Hoechst High Intensity Objects (%) [1]: 4% and 6%
- Population Membrane Permeable-Phenotype (%) [1]: 13% and 37%
- Population Mitochondria Different-Phenotype (%) [1]: 27% and 15%
- Population Mitotic Cells (%) [1]: 77% and 33%
- Population Normal (%) [1]: 95% and 93%
- Population Pyknosed Nuclei (%) [1]: 4% and 12%
- Population Tubulin-Different-Phenotype (%) [1]: 21% and 36%
- Total Cell Count [1]: 194 and 96
- Population Apoptotic (%) [2]: 25% and 42%
- Population Fragmented Nuclei (%) [2]: 6% and 9%
- Population Healthy Nuclei (%) [2]: 89% and 77%
- Population Hoechst High Intensity Objects (%) [2]: 13% and 9%
- Population Mitochondria Different-Phenotype (%) [2]: 28% and 16%
- Population Mitotic Cells (%) [2]: 75% and 57%
- Population Normal (%) [2]: 86% and 90%
- Population Pyknosed Nuclei (%) [2]: 13%
- Population Tubulin-Different-Phenotype (%) [2]: 24%
- Total Cell Count [2]: 107 and 86
- Population Apoptotic (%) [3]: 64% and 37%
- Population Fragmented Nuclei (%) [3]: 14% and 7%
- Population Healthy Nuclei (%) [3]: 65% and 83%
- Population Hoechst High Intensity Objects (%) [3]: 8% and 3%
- Population Mitochondria Different-Phenotype (%) [3]: 13% and 25%
- Population Mitotic Cells (%) [3]: 35% and 62%
- Population Normal (%) [3]: 91% and 96%
- Population Pyknosed Nuclei (%) [3]: 20% and 8%
- Population Tubulin-Different-Phenotype (%) [3]: 32% and 24%
- Total Cell Count [3]: 148 and 188
- Population Apoptotic (%) [4]: 33% and 28%
- Population Healthy Nuclei (%) [4]: 44% and 80%
- Population Hoechst High Intensity Objects (%) [4]: 30% and 18%
- Population Membrane Permeable-Phenotype (%) [4]: 26%
- Population Mitotic Cells (%) [4]: 66% and 71%
- Population Normal (%) [4]: 69% and 81%
- Population Pyknosed Nuclei (%) [4]: 10%
- Population Tubulin-Different-Phenotype (%) [4]: 23% and 30%
- Total Cell Count [4]: 166 and 106
- Population Apoptotic (%) [5]: 46% and 76%
- Population Healthy Nuclei (%) [5]: 88% and 62%
- Population Hoechst High Intensity Objects (%) [5]: 0% and 10%
- Population Mitochondria Different-Phenotype (%) [5]: 29% and 32%
- Population Mitotic Cells (%) [5]: 53% and 24%
- Population Normal (%) [5]: 99% and 89%
- Population Pyknosed Nuclei (%) [5]: 5% and 15%
- Population Tubulin-Different-Phenotype (%) [5]: 30% and 46%
- Total Cell Count [5]: 259
- Population Fragmented Nuclei (%) [6]: 7% and 20%
- Population Healthy Nuclei (%) [6]: 90% and 57%
- Population Hoechst High Intensity Objects (%) [6]: 9% and 7%
- Population Mitochondria Different-Phenotype (%) [6]: 37% and 31%
- Population Mitotic Cells (%) [6]: 100% and 34%
- Population Normal (%) [6]: 90% and 92%
- Population Tubulin-Different-Phenotype (%) [6]: 29% and 36%
- Total Cell Count [6]: 129 and 90
- Population Apoptotic (%) [7]: 68% and 42%
- Population Healthy Nuclei (%) [7]: 51% and 88%
- Population Mitochondria Different-Phenotype (%) [7]: 28% and 32%
- Population Mitotic Cells (%) [7]: 31% and 57%
- Population Normal (%) [7]: 89% and 97%
- Population Tubulin-Different-Phenotype (%) [7]: 40% and 26%
- Total Cell Count [7]: 139 and 241
- Population Apoptotic (%) [8]: 40% and 20%
- Population Hoechst High Intensity Objects (%) [8]: 27% and 11%
- Population Membrane Permeable-Phenotype (%) [8]: 25% and 17%
- Population Mitochondria Different-Phenotype (%) [8]: 37% and 38%
- Population Mitotic Cells (%) [8]: 59% and 80%
- Population Normal (%) [8]: 72% and 88%
- Population Tubulin-Different-Phenotype (%) [8]: 34% and 28%
- Total Cell Count [8]: 163 and 126

Structure (SMILES): Cc1ccc(C)c(Oc2ccncc2C(=O)N2CCN(C3CC3)c3ccccc32)c1
- Population Apoptotic (%) [1]: 53%
- Population Fragmented Nuclei (%) [1]: 10%
- Population Healthy Nuclei (%) [1]: 77%
- Population Hoechst High Intensity Objects (%) [1]: 7%
- Population Normal (%) [1]: 92%
- Total Cell Count [1]: 135
- Population Apoptotic (%) [2]: 66%
- Population Healthy Nuclei (%) [2]: 75%
- Population Hoechst High Intensity Objects (%) [2]: 10%
- Population Normal (%) [2]: 89%
- Total Cell Count [2]: 73
- Population Apoptotic (%) [3]: 48%
- Population Fragmented Nuclei (%) [3]: 15%
- Population Healthy Nuclei (%) [3]: 61%
- Population Hoechst High Intensity Objects (%) [3]: 6%
- Population Mitotic Cells (%) [3]: 51%
- Population Normal (%) [3]: 93%
- Total Cell Count [3]: 132
- Population Apoptotic (%) [4]: 33%
- Population Fragmented Nuclei (%) [4]: 6%
- Population Healthy Nuclei (%) [4]: 72%
- Population Hoechst High Intensity Objects (%) [4]: 3%
- Population Normal (%) [4]: 96%
- Total Cell Count [4]: 59
- Population Apoptotic (%) [5]: 47%
- Population Fragmented Nuclei (%) [5]: 8%
- Population Healthy Nuclei (%) [5]: 76%
- Population Hoechst High Intensity Objects (%) [5]: 3%
- Population Mitotic Cells (%) [5]: 52%
- Population Normal (%) [5]: 96%
- Total Cell Count [5]: 137
- Population Apoptotic (%) [6]: 42%
- Population Fragmented Nuclei (%) [6]: 27%
- Population Healthy Nuclei (%) [6]: 60%
- Population Hoechst High Intensity Objects (%) [6]: 6%
- Population Normal (%) [6]: 93%
- Total Cell Count [6]: 71
- Population Apoptotic (%) [7]: 51%
- Population Healthy Nuclei (%) [7]: 50%
- Population Hoechst High Intensity Objects (%) [7]: 10%
- Population Mitotic Cells (%) [7]: 48%
- Population Normal (%) [7]: 89%
- Total Cell Count [7]: 152
- Population Apoptotic (%) [8]: 53%
- Population Healthy Nuclei (%) [8]: 66%
- Population Hoechst High Intensity Objects (%) [8]: 7%
- Population Normal (%) [8]: 92%
- Total Cell Count [8]: 65
- Population Apoptotic (%) [9]: 46%
- Population Fragmented Nuclei (%) [9]: 4%
- Population Healthy Nuclei (%) [9]: 82%
- Population Hoechst High Intensity Objects (%) [9]: 3%
- Population Mitotic Cells (%) [9]: 53%
- Population Normal (%) [9]: 96%
- Total Cell Count [9]: 139
- Population Apoptotic (%) [10]: 36%
- Population Fragmented Nuclei (%) [10]: 6%
- Population Healthy Nuclei (%) [10]: 79%
- Population Hoechst High Intensity Objects (%) [10]: 4%
- Population Mitotic Cells (%) [10]: 63%
- Population Normal (%) [10]: 95%
- Total Cell Count [10]: 69
- Population Apoptotic (%) [11]: 61%
- Population Fragmented Nuclei (%) [11]: 14%
- Population Healthy Nuclei (%) [11]: 42%
- Population Hoechst High Intensity Objects (%) [11]: 9%
- Population Mitotic Cells (%) [11]: 38%
- Population Normal (%) [11]: 90%
- Total Cell Count [11]: 213
- Population Apoptotic (%) [12]: 33%
- Population Fragmented Nuclei (%) [12]: 22%
- Population Healthy Nuclei (%) [12]: 55%
- Population Hoechst High Intensity Objects (%) [12]: 1%
- Population Normal (%) [12]: 98%
- Total Cell Count [12]: 83
